Bioassay records deposited in PubChem BioAssay by The Scripps Research Institute Molecular Screening Center.
HTR2A ag: mouse Htr2a agonists via beta-arrestin recruitment, primary screen, cell-based, luminescence | 5-hydroxytryptamine receptor 2A (Mus musculus), P35363 | CHO-K1 mHTR2A beta-arrestin complementation; percent of 30 µM serotonin response | activation, % at 7.6 µM | hit rate 0.66% among 360,000;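 active = activation above a run cutoff, the mean activation of all tested compounds plus 3 SD, cut at about 14% in these data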;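 note: 0% = plate median of compound wells and 100% = 30 µM serotonin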
Target sequence (P35363 whole entry, looked up): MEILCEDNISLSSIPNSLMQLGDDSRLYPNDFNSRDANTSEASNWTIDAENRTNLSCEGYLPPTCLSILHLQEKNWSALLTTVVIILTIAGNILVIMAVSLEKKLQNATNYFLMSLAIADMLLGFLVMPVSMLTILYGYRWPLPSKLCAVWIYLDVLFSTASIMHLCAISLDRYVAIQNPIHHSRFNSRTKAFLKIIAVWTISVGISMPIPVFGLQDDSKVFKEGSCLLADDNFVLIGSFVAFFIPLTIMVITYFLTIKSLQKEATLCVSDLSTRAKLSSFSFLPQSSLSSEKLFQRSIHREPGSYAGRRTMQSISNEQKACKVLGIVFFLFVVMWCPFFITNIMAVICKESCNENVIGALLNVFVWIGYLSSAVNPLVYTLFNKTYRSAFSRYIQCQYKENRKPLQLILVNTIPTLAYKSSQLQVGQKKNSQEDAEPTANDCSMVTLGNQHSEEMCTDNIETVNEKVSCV
M1 antag: human M1 muscarinic receptor antagonists, primary screen, CHO-K1 cells, Fluo-8 calcium fluorescence, 1536-well; Muscarinic acetylcholine receptor M1 (Homo sapiens), P11229; CHO-K1 hM1, ACh EC80 antagonist; inhibition, % at 3 µM; hit rate 1.3% among 360,000; AID 588852, 2011;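 active = percent inhibition above its own plate's cutoff, namely the mean of that plate's compound wells plus 3 SD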;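 note: peak over basal fluorescence ratio during 140 s after agonist addition; 0% = ACh EC80 plus DMSO and 100% = DMSO alone without agonist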
TAAR1 ag: human TAAR1 agonists, primary screen, Fluo-8 calcium fluorescence, CHO RD-HGA16 cells | Trace amine-associated receptor 1 (Homo sapiens), Q96RJ0 | vehicle wells 0%, saturating PEA agonist 100% | activation, % at 3 µM | hit rate 0.99% among 360,000 | AID 624467, 2012;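 active = activation above the mean activation of all test compounds in the run plus 3 SD, cut at about 38% in these data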
Target sequence (Q96RJ0 whole entry, looked up): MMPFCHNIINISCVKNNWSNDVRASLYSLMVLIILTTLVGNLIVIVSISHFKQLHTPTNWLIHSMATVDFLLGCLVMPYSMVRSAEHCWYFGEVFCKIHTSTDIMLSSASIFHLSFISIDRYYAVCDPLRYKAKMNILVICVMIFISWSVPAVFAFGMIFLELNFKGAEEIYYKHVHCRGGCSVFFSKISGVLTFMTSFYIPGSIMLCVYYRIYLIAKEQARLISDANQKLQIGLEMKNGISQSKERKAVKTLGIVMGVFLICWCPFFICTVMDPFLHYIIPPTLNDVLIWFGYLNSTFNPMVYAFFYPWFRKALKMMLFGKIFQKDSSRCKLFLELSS
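Repeats: no replicates (n 1) | Material: CHO-derived RD-HGA16 cells with stable Gα16 and human TAAR1 | Technique: Kinetic Fluo-8 calcium fluorescence | Schedule: 17-24 h seeding, 75 min 37 °C dye, 30 min RT | Evaluation: % activation from peak over basal fluorescence ratio, DMSO-to-PEA scaled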
CHRM1 agonist: human M1 muscarinic receptor agonists, primary screen, Fluo-8 calcium fluorescence, CHO-K1 cells, HTS; Muscarinic acetylcholine receptor M1 (Homo sapiens), P11229; CHO-K1 hM1, agonist mode; 0% DMSO, 100% acetylcholine EC100; activation, % at 3 µM; hit rate 0.33% among 360,000; AID 588814, 2011;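 active = activation above the run's mean compound activation plus 3 SD, cut at about 16% in these data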;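 note: peak over basal fluorescence ratio within a 140 s kinetic read after compound addition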
CHRM1 PAM: human M1 muscarinic receptor positive allosteric modulators, primary screen, CHO-K1 cells, Fluo-8 calcium fluorescence, 1536-well; CHO-K1 hM1, ACh EC20; 0% = ACh EC20, 100% = maximal ACh; activation, % at 3 µM; hit rate 0.088% among 360,000; AID 588819, 2011; in the data active = activation above about 19%, passing the limit was not always enough
TAAR1 antagonist: human TAAR1 antagonists, primary screen, Fluo-8 calcium fluorescence, CHO RD-HGA16 cells; Trace amine-associated receptor 1 (Homo sapiens), Q96RJ0; antagonist; inhibition, % at 3 µM; hit rate 1.5% among 360,000;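 active = inhibition above a per-plate cutoff, the mean inhibition of test compounds on that plate plus 3 SD, cut at about 49% in these data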;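 note: 0% = DMSO plus EC80 beta-PEA response and 100% = DMSO alone without agonist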
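System: CHO RD-HGA16 cells bearing hTAAR1. Reagent: EC80 β-phenethylamine stimulus. Schedule: seeding 17-24 h prior, 75-min 37 °C, 30-min RT dye loading. Signal: Fluo-8 intracellular calcium dye fluorescence, real-time kinetic reads. Read-out: % inhibition from peak post-agonist over basal fluorescence ratio. Benchmarks: vehicle wells and EC80 agonist wells. Replicates: n of 1.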
TAAR1 ag confirm: human TAAR1 agonists, retest of hits, confirmation, Fluo-8 calcium fluorescence, CHO RD-HGA16 cells | shares compounds with TAAR1 ag | scaled: DMSO 0%, maximal phenethylamine 100% | activation, % at 3 µM | hit rate 82% among 2,400 | AID 651783, 2012;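 active = activation above a cutoff set at the run's mean compound activation plus 3 SD, cut at about 39% in these data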
Ga16 nonsel ag: nonselective calcium mobilization agonists, CHO-Ga16 cells, counter-screen for hTAAR1 agonist project, cell-based, fluorescence, CHO-Ga16 parental line; shares compounds with TAAR1 ag; Fluo-8 calcium fluorescence; normalized to maximal ATP response, DMSO zero; activation, % at 3 µM; hit rate 50% among 2,400; AID 651787, 2012;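 active = activation above the run cutoff, the mean activation over all tested wells plus 3 SD, cut at about 12% in these data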;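 note: 0% = DMSO wells and 100% = maximal ATP response on the peak over basal ratio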
TAAR1 desensitize: TAAR1 desensitization by agonist hits, confirmation, counter-screen for TAAR1 agonist project, cell-based, fluorescence, tachyphylaxis; CHO RD-HGA16 hTAAR1, Fluo-8 calcium, beta-PEA response inhibition; shares compounds with TAAR1 ag; hit rate 46% among 2,400; inhibition, % at 3 µM; AID 651951, 2012;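 active = inhibition above the run cutoff, the mean inhibition of all test compounds plus 3 SD, cut at about 49% in these data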;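 note: beta-PEA stimulus applied at its EC80; loss of beta-PEA calcium signal after compound pretreatment read as receptor desensitization; 0% = DMSO with beta-PEA at EC80 and 100% = DMSO alone without agonist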
Ga16 antag count: inhibition of ATP-evoked calcium response in CHO-Ga16 cells, counter-screen for TAAR1 agonist project, cell-based, fluorescence | shares compounds with TAAR1 ag | CHO-Ga16 ATP-induced calcium, Fluo-8 fluorescence | inhibition, % at 3 µM | hit rate 39% among 2,400 | AID 651952, 2012;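 active = inhibition above the plate's mean compound inhibition plus 3 SD, computed per plate, cut at about 22% in these data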;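 note: 0% = EC80 ATP with DMSO and 100% = DMSO wells without ATP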
Active calls of the source: *; / = no result shown. Hits are enriched below; roughly 3.9% of the tested compounds scored in any of these assays.

SMILES | HTR2A ag | M1 antag | TAAR1 ag | CHRM1 agonist | CHRM1 PAM | TAAR1 antagonist | TAAR1 ag confirm | Ga16 nonsel ag | TAAR1 desensitize | Ga16 antag count
NC(=Nc1ccc(Br)cc1)c1ccccc1 | 2.2 | -7.4 | 49.8* | -1.1 | -3.2 | 40.3 | 55.3* | 27.3* | 48.5 | 18.1
COc1ccc(C2/C(=C(/O)c3ccc4c(c3)CC(C)O4)C(=O)C(=O)N2CCN2CCOCC2)cc1OC (configuration not stated) | -5.2 | -6.1 | 2.8 | 1.2 | 8.2 | -12.5 | / | / | / | /
O=C(NCC(c1ccco1)N1CCc2ccccc2C1)c1ccc(Cl)cc1 (configuration not stated) | 3.7 | 5.5 | 73.9* | -6.2 | -1.0 | 33.9 | 38.1* | 0.6 | 3.6 | 7.9
COc1ccc(CNCc2cc(Cl)ccc2O)cc1 | 1.5 | -17.3 | 34.2 | 0.9 | 15.1 | 13.3 | / | / | / | /
COc1ccc(C)cc1NC(=O)CN1C(=O)COc2ccc(S(=O)(=O)N3CCC(C)CC3)cc21 | 2.8 | -3.5 | -0.9 | -2.6 | 3.0 | -14.2 | / | / | / | /
NC(=O)c1nsc(C(=O)N(Cc2cccnc2)C(C(=O)NCc2ccc(F)cc2)c2ccc(O)cc2)c1N (configuration not stated) | 0.2 | -12.3 | 6.3 | -4.6 | 9.3 | 6.8 | / | / | / | /
CCOc1ccc(S(=O)(=O)N(CC(=O)NCc2cccnc2)c2ccc(C)cc2)cc1 | -1.1 | -10.9 | 5.5 | -5.2 | 7.9 | -0.2 | / | / | / | /
O=C(NCCc1ccccc1)C(=O)NCC1CCCN1S(=O)(=O)c1ccccc1 (configuration not stated) | 0.4 | 16.5 | 58.7* | -1.7 | -6.8 | 75.7* | 84.9* | 11.0 | 80.3* | 37.8*
CCNC(=O)CC1C(=O)N(CC)C(=S)N1NC(=O)c1ccccc1 (configuration not stated) | 1.2 | -9.2 | 3.5 | -3.5 | 13.9 | -13.7 | / | / | / | /
O=C(OCc1ccccc1)N1CCC2CC1c1cc(N3CCN(S(=O)(=O)c4cccc5ccccc45)CC3)ccc12 (configuration not stated) | 1.8 | -9.4 | 2.8 | -1.0 | 4.9 | -10.2 | / | / | / | /
CCC(C)(C)n1nnnc1C(c1ccc(O)c(OC)c1)N1CCc2ccccc2C1 (configuration not stated) | 5.8 | -4.8 | 104.0* | -7.0 | 4.6 | 91.9* | 105.7* | 14.9* | 99.7* | 11.7
Cc1cc(C)c2c(=O)[nH]c(SCC(=O)NCCc3ccccc3)nc2n1 | 0.4 | -37.3 | 69.7* | -3.1 | 14.2 | 35.1 | 70.5* | 8.0 | 37.0 | 6.2
CC(C)CSC1=NSC2=NC(=O)/C(=C\c3coc4ccccc4c3=O)C(=N)N12 | 3.3 | 60.2* | 423.7* | 143.2* | -31.6 | 106.8* | 118.5* | 105.6* | 91.0* | 82.1*
COc1ccc(C(C)=O)cc1CSc1ccc(S(=O)(=O)N2CCOCC2)cn1 | -1.8 | 3.9 | 7.9 | -5.1 | -9.1 | 22.8 | / | / | / | /
N=C(N)SCc1ccccc1Cl | -5.5 | -7.9 | 72.3* | -6.6 | 6.0 | 43.5 | 82.2* | 3.0 | 72.6* | 11.6
COc1ccc(CCNCC(O)COc2ccc(OC)cc2C(C)(C)C)cc1 (configuration not stated) | -9.2 | -15.8 | 65.6* | -2.1 | 11.2 | 32.9 | 95.8* | 13.9* | 69.6* | 16.4
COCCN(CC(=O)Nc1cccc(C)c1C)C(=O)Cn1c(=O)cnc2ccccc21 | 9.5 | -3.4 | -3.3 | -5.2 | 4.7 | 10.6 | / | / | / | /
COCCNC(=O)C(c1ccc(C)o1)N(Cc1ccc(F)cc1)C(=O)Cn1nnc2ccccc21 (configuration not stated) | -1.0 | 12.8 | 3.5 | 0.2 | -8.9 | 12.6 | / | / | / | /
Cc1nn(C)c(C(=O)NNC(=S)NCc2ccco2)c1Br | 1.1 | -0.7 | 79.8* | -2.5 | 5.0 | 17.2 | -0.8 | 5.5 | 7.7 | 0.7
CN(CCc1ccccc1)c1cc2c(c3c1ccn3C)C1CCC2O1 (configuration not stated) | 4.6 | -6.1 | 77.8* | -3.8 | 9.1 | 69.0* | 94.1* | 1.9 | 78.5* | 5.1
C=CC[C@]12C[C@@]3(O[C@H](c4ccc(C(F)(F)F)cc4)N=C3C[C@H](c3ccc(OC)cc3)[C@H]1C)N(Cc1ccncc1)C2=O | / | / | -0.1 | / | / | -45.1 | / | / | / | /
Cc1cc(OCC(O)CNC(C)c2ccccc2)ccc1C(C)C (configuration not stated) | -1.2 | -9.2 | 62.7* | 5.0 | 5.2 | 29.6 | 70.7* | 32.1* | 53.7* | 32.1*
c1ccc(SCCOCCN2CCc3ccccc3C2)cc1 | -7.2 | 1.0 | 50.2* | -10.7 | -7.8 | -19.8 | 61.5* | 0.2 | 14.8 | 3.7
Cc1cc(Cl)c(OCCCNC2CCCC2)c(Br)c1 | 1.0 | 14.7 | 58.0* | -7.0 | -8.3 | -2.6 | 28.1 | 10.5 | 5.5 | 13.0
CCS(=O)(=O)N1CCCC(C(=O)c2ccc(OC)cc2C)C1 (configuration not stated) | -1.5 | 1.9 | -1.1 | -7.9 | -4.1 | 17.4 | / | / | / | /
SMILES | HTR2A ag | M1 antag | TAAR1 ag | CHRM1 agonist | CHRM1 PAM | TAAR1 antagonist | TAAR1 ag confirm | Ga16 nonsel ag | TAAR1 desensitize | Ga16 antag count
CSc1ccc(C(=O)NC2CCSc3ccccc32)cc1 (configuration not stated) | -2.0 | -10.1 | 64.7* | -7.2 | 5.0 | 89.3* | 52.6* | 47.6* | 66.1* | 62.4*
CCCC1(c2ccccc2)NC(=O)N(CC(=O)c2[nH]c(C)c(C(=O)OCC)c2C)C1=O (configuration not stated) | 2.3 | 9.9 | 77.6* | 11.1 | -6.0 | 43.2 | 52.4* | 15.8* | 54.6* | 29.0*
CC(NC(=O)COC(=O)/C=C/c1ccc(Cl)cc1)c1ccccc1 (configuration not stated) | -0.5 | -10.3 | 11.7 | -10.9 | 13.0 | -4.6 | / | / | / | /
O=C(NCCc1ccc(O)cc1)c1[nH]c(C(F)(F)F)nc1-c1ccccc1 | 9.5 | -18.9 | 91.8* | -1.9 | -1.6 | 68.8* | 94.3* | 8.1 | 89.8* | 10.3
CCOc1ccc(-c2c(C(=O)N/N=C/c3cccnc3)nnn2-c2nonc2N)cc1 | -1.1 | -4.8 | 8.1 | -4.7 | 5.4 | -8.2 | / | / | / | /
CCOC(=O)C1=CCN(S(=O)(=O)c2ccccc2F)C1c1cccc(Cl)c1 (configuration not stated) | -5.7 | 24.9 | 0.7 | -10.0 | -13.9 | 14.8 | / | / | / | /
